Assay results published in ChEMBL document CHEMBL4765286, “Identification and development of non-cytotoxic cell death modulators: Impact of sartans and derivatives on PPARγ activation and on growth of imatinib-resistant chronic myelogenous leukemia cells” (Eur J Med Chem, 2020).
Activity calls are given as the source filed them. No cut-off for these calls is given here.

How the values were obtained:
[1] = Cytotoxicity against human HS5 cells assessed as cell death at 10 uM measured after 72 hrs by Propidium iodide stain based FACS analysis; settings: hs5, 72 h
Procedure, shortened: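 HS-5 cells seeded at 0.5×10^5 per well and treated with compound or DMSO vehicle (final DMSO ≤0.1%) for 72 h. Harvested cells stained with PI/Triton-X100 for 2 h at 4 °C. Dead cells were counted by flow cytometry as nuclei in the sub-G1 window. Mean +SEM of ≥3 independent experiments.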

[2] = Modulation of cell death in imatinib-resistant human K562 cells assessed by increase in imatinib-mediated cell death in presence of presence of imatinib measured after 72 hrs by Propidium iodide stain based FACS assay (reference value: 17%); format: functional
COS-7 [3] = test: Cytotoxicity against African green monkey COS7 cells assessed as effect on metabolic activity at 10 uM measured after 72 hrs by MTT assay; format: ADME, cell-based; settings: chlorocebus aethiops, cos-7, 72 h
Procedure, shortened: (§1)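 COS-7 cells seeded at 2×10^3 per well in triplicate, grown 24 h, then exposed to test agent or DMSO vehicle (final DMSO ≤0.1%) for 72 h. Metabolic activity read with a modified MTT (EZ4U) kit. Background from FCS-containing medium plus substrate subtracted. Expressed relative to vehicle control set to 100%. Mean +SD of ≥3 independent experiments.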

[4] = biological target: T1, Signal transducer and activator of transcription 5A (Homo sapiens) (UniProt P42229); test: Inhibition of STAT5 in imatinib-resistant human K562 cells assessed as effect on STAT5 expression in presence of imatinib at 10 uM measured after 6 hrs by Western blot assay; format: cell-based
T1 sequence (whole entry): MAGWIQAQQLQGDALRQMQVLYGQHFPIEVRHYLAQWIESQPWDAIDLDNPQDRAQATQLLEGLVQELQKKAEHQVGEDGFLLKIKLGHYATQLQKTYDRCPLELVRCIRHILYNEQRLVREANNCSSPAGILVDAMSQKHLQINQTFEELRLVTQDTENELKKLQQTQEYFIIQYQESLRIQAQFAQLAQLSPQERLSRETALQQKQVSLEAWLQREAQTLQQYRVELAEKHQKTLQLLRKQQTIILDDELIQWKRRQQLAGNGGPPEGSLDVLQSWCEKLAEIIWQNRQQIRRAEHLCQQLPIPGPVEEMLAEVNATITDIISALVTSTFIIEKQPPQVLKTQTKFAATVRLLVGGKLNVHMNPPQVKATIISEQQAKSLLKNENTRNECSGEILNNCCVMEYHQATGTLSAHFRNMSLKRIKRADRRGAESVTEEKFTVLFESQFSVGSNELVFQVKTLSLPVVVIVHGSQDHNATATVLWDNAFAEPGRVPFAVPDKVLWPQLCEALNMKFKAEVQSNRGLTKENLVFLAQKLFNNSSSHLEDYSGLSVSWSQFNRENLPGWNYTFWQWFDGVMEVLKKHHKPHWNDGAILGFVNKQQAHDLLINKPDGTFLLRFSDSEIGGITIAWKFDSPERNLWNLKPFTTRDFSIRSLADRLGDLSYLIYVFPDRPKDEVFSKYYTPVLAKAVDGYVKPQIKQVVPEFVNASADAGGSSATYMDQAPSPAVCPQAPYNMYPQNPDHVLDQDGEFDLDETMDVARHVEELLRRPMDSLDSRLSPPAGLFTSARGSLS

[5] = biological target: T1, Signal transducer and activator of transcription 5A (Homo sapiens); test: Inhibition of STAT5 phosphorylation in imatinib-resistant human K562 cells in presence of imatinib at 10 uM measured after 6 hrs by Western blot assay; format: cell-based
Procedure, shortened: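 K562-resistant cells (a doxorubicin-resistant K562 subclone, KD225) kept in RPMI 1640 with 10% FCS. Cells received 1 µM imatinib alone or with 10 µM compound for 6 h. Immunoblots were probed for STAT5 and for pSTAT5 (Tyr694/699), with GAPDH as loading control, and developed by ECL. Densitometry was normalised to the imatinib-only control set to 100%.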

COS-7 [6] = test: Cytotoxicity against African green monkey COS7 cells assessed as effect on metabolic activity at 20 uM measured after 72 hrs by MTT assay; format: ADME, cell-based; settings: chlorocebus aethiops, cos-7, 72 h; procedure, shortened: as §1
[7] = biological target: T2, Peroxisome proliferator-activated receptor gamma (Homo sapiens, UniProt P37231); test: Agonist activity at human PPARgammaDEF receptor expressed in african green monkey COS7 cells transfected with pGal5-TK-pGL3/pRenilla-CMV assessed as intrinsic activity measured after 39 hrs by dual luciferase reporter assay; format: cell-based
T2 sequence (P37231 whole entry): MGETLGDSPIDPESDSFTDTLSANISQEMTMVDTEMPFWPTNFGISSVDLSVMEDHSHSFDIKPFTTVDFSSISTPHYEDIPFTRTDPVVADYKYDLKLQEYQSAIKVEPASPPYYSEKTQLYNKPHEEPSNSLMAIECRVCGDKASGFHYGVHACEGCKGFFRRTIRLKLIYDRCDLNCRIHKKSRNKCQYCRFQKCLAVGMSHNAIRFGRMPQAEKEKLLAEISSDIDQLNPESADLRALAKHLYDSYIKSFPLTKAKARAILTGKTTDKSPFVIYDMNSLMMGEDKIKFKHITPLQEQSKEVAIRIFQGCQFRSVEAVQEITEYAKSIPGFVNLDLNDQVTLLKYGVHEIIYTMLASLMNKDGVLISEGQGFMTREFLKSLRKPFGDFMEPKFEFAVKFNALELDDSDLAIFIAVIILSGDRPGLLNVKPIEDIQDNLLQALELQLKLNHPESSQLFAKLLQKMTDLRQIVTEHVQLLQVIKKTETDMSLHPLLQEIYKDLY

[8] = Modulation of cell death in imatinib-resistant human K562 cells assessed by increase in imatinib-mediated cell death in presence of presence of imatinib at 2.5 uM measured after 72 hrs by Propidium iodide stain based FACS assay (reference value: 17%); format: functional

CCCc1nc2c(C(=O)O)cccc2n1Cc1ccc(-c2ccccc2C(=O)O)cc1
Activity [1]: Non-Toxic | Activity [2]: 12% | Activity (COS-7 [3]): Non-Toxic | inhibition [4]: inactive | inhibition [5]: inactive | Activity (COS-7 [6]): Non-Toxic

CCCCc1nc(Cl)c(CO)n1Cc1ccc(-c2ccccc2-c2nn[nH]n2)cc1 [LOSARTAN]
Activity [1]: Non-Toxic | Activity (COS-7 [3]): Non-Toxic | Activity (COS-7 [6]): Non-Toxic

CCCc1nc(C(C)(C)O)c(C(=O)OCc2oc(=O)oc2C)n1Cc1ccc(-c2ccccc2-c2nnn[nH]2)cc1 [OLMESARTAN MEDOXOMIL]
Activity [1]: Non-Toxic | Activity (COS-7 [3]): Non-Toxic | Activity (COS-7 [6]): Non-Toxic

CCCc1nc2c(C)cc(-c3nc4ccccc4n3C)cc2n1Cc1ccc(-c2ccccc2C(N)=O)cc1
Activity [1]: Non-Toxic | Activity [2]: 89% | EC50 [7]: 9.1 µM | Activity (COS-7 [3]): Non-Toxic | inhibition [4]: inactive | Activity [8]: 50% | inhibition [5]: Active | Activity (COS-7 [6]): Non-Toxic

CCCc1nc2c(C(=O)O)cccc2n1Cc1ccc(-c2ccccc2C(=O)OC)cc1
Activity [1]: Non-Toxic | Activity [2]: 56% | Activity (COS-7 [3]): Non-Toxic | inhibition [4]: inactive | inhibition [5]: Active | Activity (COS-7 [6]): Non-Toxic

CCCc1nc2cccc(C(=O)OC)c2n1Cc1ccc(-c2ccccc2C(=O)OC)cc1
Activity [1]: Non-Toxic | Activity [2]: 83% | Activity (COS-7 [3]): Non-Toxic | inhibition [4]: inactive | Activity [8]: 50% | inhibition [5]: Active | Activity (COS-7 [6]): Non-Toxic

CCc1ccc(CCOc2ccc(CC3SC(=O)NC3=O)cc2)nc1 (centres undefined) [PIOGLITAZONE]
Activity [1]: Non-Toxic | Activity (COS-7 [3]): Non-Toxic | Activity (COS-7 [6]): Non-Toxic

CCCc1nc2c(C)cc(-c3nc4ccccc4n3C)cc2n1Cc1ccc(-c2ccccc2C(=O)O)cc1 [TELMISARTAN]
Activity [1]: Non-Toxic | Activity [2]: 63% | Activity (COS-7 [3]): Non-Toxic | inhibition [4]: inactive | inhibition [5]: Active | Activity (COS-7 [6]): Non-Toxic

CCCc1nc2c(C(=O)OC)cccc2n1Cc1ccc(-c2ccccc2C(=O)OC)cc1
Activity [1]: Non-Toxic | Activity [2]: 83% | Activity (COS-7 [3]): Non-Toxic | inhibition [4]: inactive | Activity [8]: 50% | inhibition [5]: Active | Activity (COS-7 [6]): 20%

CCOc1nc2cccc(C(=O)OC(C)OC(=O)OC3CCCCC3)c2n1Cc1ccc(-c2ccccc2-c2nnn[nH]2)cc1 (centres undefined) [CANDESARTAN CILEXETIL]
Activity [1]: Non-Toxic | Activity (COS-7 [3]): Non-Toxic | Activity (COS-7 [6]): Non-Toxic

CCOc1nc2cccc(C(=O)O)c2n1Cc1ccc(-c2ccccc2-c2nnn[nH]2)cc1 [CANDESARTAN]
Activity [1]: Non-Toxic | Activity [2]: 42% | Activity (COS-7 [3]): Non-Toxic | Activity (COS-7 [6]): Non-Toxic

CCCCC1=NC2(CCCC2)C(=O)N1Cc1ccc(-c2ccccc2-c2nnn[nH]2)cc1 [IRBESARTAN]
Activity [1]: Non-Toxic | Activity [2]: 31% | Activity (COS-7 [3]): Non-Toxic | Activity (COS-7 [6]): Non-Toxic

CCCc1nc2cccc(C(=O)O)c2n1Cc1ccc(-c2ccccc2C(=O)O)cc1
Activity [1]: Non-Toxic | Activity [2]: 12% | Activity (COS-7 [3]): Non-Toxic | inhibition [4]: inactive | inhibition [5]: inactive | Activity (COS-7 [6]): Non-Toxic

CCCc1nc(C(C)(C)O)c(C(=O)O)n1Cc1ccc(-c2ccccc2-c2nnn[nH]2)cc1 [OLMESARTAN]
Activity [1]: Non-Toxic | Activity (COS-7 [3]): Non-Toxic | Activity (COS-7 [6]): Non-Toxic
